≈ marks a conversion by molar mass, not a printed value. Calls of active or inactive are those of the source. No cut-off for these calls is given here.
Tests used:
[1] = Tmax in Enterococcus faecalis infected Wistar rat at single administration of 1 g, iv; assay type: ADME, organism-based; settings: in vivo
In short: (§1)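 Serum drug levels in rats receiving human-kinetics simulation by pump, measured in groups of three to five animals by agar diffusion bioassay with Bacillus subtilis ATCC 6633 as indicator; detection limit 1.76 mg/liter; linear standard curves. Values as means ± SD.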

Enterococcus faecalis [2] = assay: Antibacterial activity against vancomycin-resistant Enterococcus faecalis UCN41 challenged with ID90 bacterial size inoculum in Wistar rat assessed as infection at single administration of 1 g, iv; assay type: functional, organism-based
In short: (§2)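 Female Wistar rats (180 to 200 g) with catheter-induced sterile aortic vegetations; 24 h after catheterization, groups of 10 received prophylaxis by pump at changing flow rates mimicking human serum kinetics; controls got i.v. saline. I.v. challenge at peak serum drug level with ID90 or 10 times ID90. Vegetations cultured 72 h after prophylaxis ended; sterile if no growth, detection limit ≥2 log10 CFU/g.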

Enterococcus faecalis [3] = assay: Antibacterial activity against vancomycin-resistant Enterococcus faecalis UCN41 after 24 hrs by broth macrodilution method; assay type: functional
Enterococcus faecalis [4] = assay: Antibacterial activity against vancomycin-susceptible Enterococcus faecalis JH2-2 after 24 hrs by broth macrodilution method; assay type: functional
Enterococcus faecalis [5] = assay: Antibacterial activity against vancomycin-susceptible Enterococcus faecalis JH2-2 challenged with ID90 bacterial size inoculum in Wistar rat assessed as infection at single administration 1 g, iv; assay type: functional, organism-based; in short: as §2
Enterococcus faecalis [6] = assay: Antibacterial activity against vancomycin-susceptible Enterococcus faecalis 1209 after 24 hrs by broth macrodilution method; assay type: functional
Rattus norvegicus [7] = assay: T>MIC in Enterococcus faecalis infected Wistar rat at single administration of 1 g, iv; assay type: ADME, organism-based; settings: in vivo; in short: as §1
[8] = Cmax in Enterococcus faecalis infected Wistar rat at single administration of 1 g, iv; assay type: ADME, organism-based; design: dose 1 g, route intravenous; settings: in vivo; in short: as §1
Enterococcus faecalis [9] = assay: Antibacterial activity against vancomycin-susceptible Enterococcus faecalis 309 after 24 hrs by broth macrodilution method; assay type: functional
[10] = Tmax in Enterococcus faecalis infected Wistar rat at 600 mg, po two consecutive administration every 12 hrs; assay type: ADME, organism-based; settings: in vivo
In short: (§3)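 Female Wistar rats (180–200 g) with sterile aortic vegetations from a carotid catheter received drug 24 h later by pump at changing flow rates, mimicking human serum kinetics of 600 mg oral doses every 12 h. Serum levels were measured in groups of three to five rats by agar diffusion bioassay (S. aureus ATCC 29213 indicator; detection limit 3.12 mg/liter).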

[11] = Cmax in Enterococcus faecalis infected Wistar rat at 600 mg, po four consecutive administration every 12 hrs; assay type: ADME, organism-based; design: dose 600 mg, route oral; settings: in vivo
In short: (§4)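 Catheterized female Wistar rats received pump-controlled i.v. infusion at changing flow rates simulating human serum kinetics of the oral regimen. Serum drug levels were measured by agar diffusion bioassay in groups of 3–5 animals. Indicator organisms were B. subtilis ATCC 6633 for amoxicillin (detection limit 0.39 mg/liter) and S. aureus ATCC 29213 for linezolid (detection limit 3.12 mg/liter). Values are means ± SD.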

[12] = Tmax in Enterococcus faecalis infected Wistar rat at single administration of 600 mg, po; assay type: ADME, organism-based; settings: in vivo; in short: as §3
Rattus norvegicus [13] = assay: T>MIC in Enterococcus faecalis infected Wistar rat at single administration of 600 mg, po; assay type: ADME, organism-based; settings: in vivo; in short: as §4
[14] = Cmax in Enterococcus faecalis infected Wistar rat at 600 mg, po two consecutive administration every 12 hrs; assay type: ADME, organism-based; design: dose 600 mg, route oral; settings: in vivo; in short: as §4
Rattus norvegicus [15] = assay: T>MIC in Enterococcus faecalis infected Wistar rat at 600 mg, po four consecutive administration every 12 hrs; assay type: ADME, organism-based; settings: in vivo; in short: as §4
[16] = Tmax in Enterococcus faecalis infected Wistar rat at 600 mg, po four consecutive administration every 12 hrs; assay type: ADME, organism-based; settings: in vivo; in short: as §3
Rattus norvegicus [17] = assay: T>MIC in Enterococcus faecalis infected Wistar rat at 600 mg, po two consecutive administration every 12 hrs; assay type: ADME, organism-based; settings: in vivo; in short: as §4
[18] = Cmax in Enterococcus faecalis infected Wistar rat at single administration of 600 mg, po; assay type: ADME, organism-based; design: dose 600 mg, route oral; settings: in vivo; in short: as §4
Enterococcus faecalis [19] = assay: Antibacterial activity against vancomycin-resistant Enterococcus faecalis UCN41 challenged with 10 times ID90 bacterial size inoculum in Wistar rat assessed as infection at single administration of 600 mg, po; assay type: functional, organism-based; in short: as §2
Enterococcus faecalis [20] = assay: Antibacterial activity against vancomycin-susceptible Enterococcus faecalis 1209 challenged with 10 times ID90 bacterial size inoculum in Wistar rat assessed as infection at single administration of 2 to 3 g, po
[21] = Cmax in Enterococcus faecalis infected Wistar rat at single administration of 2 to 3 g, po; assay type: ADME, organism-based; settings: in vivo; in short: as §4
Enterococcus faecalis [22] = assay: Antibacterial activity against vancomycin-susceptible Enterococcus faecalis 309 challenged with 10 times ID90 bacterial size inoculum in Wistar rat assessed as infection at single administration of 2 to 3 g, po
Enterococcus faecalis [23] = assay: Antibacterial activity against vancomycin-resistant Enterococcus faecalis UCN41 challenged with ID90 bacterial size inoculum in Wistar rat assessed as infection at single administration of 2 to 3 g, po; assay type: functional, organism-based; in short: as §2
[24] = Tmax in Enterococcus faecalis infected Wistar rat at single administration of 2 to 3 g, po; assay type: ADME, organism-based; settings: in vivo
In short: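 Female Wistar rats (180-200 g) with catheter-induced sterile aortic vegetations; 24 h after catheterization, drug delivered by pump at changing flow rates to mimic human serum kinetics of a single 2-3 g oral dose. Serum levels in groups of 3-5 rats by agar diffusion bioassay (Bacillus subtilis ATCC 6633 indicator; detection limit 0.39 mg/liter); means ± SD.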

Enterococcus faecalis [25] = assay: Antibacterial activity against vancomycin-susceptible Enterococcus faecalis JH2-2 challenged with ID90 bacterial size inoculum in Wistar rat assessed as infection at single administration of 2 to 3 g, po; assay type: functional, organism-based
In short: (§5)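 Female Wistar rats (180–200 g) with catheter-induced sterile aortic vegetations. 24 h after catheterization, drug is delivered i.v. by pump at changing flow rates to mimic human serum kinetics of a single 2–3 g oral dose. Rats are challenged i.v. with the ID90 at peak serum concentration. Vegetations are cultured 72 h after prophylaxis ends; sterile = no growth (detection ≥2 log10 CFU/g).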

Rattus norvegicus [26] = assay: T>MIC in Enterococcus faecalis infected Wistar rat at single administration of 2 to 3 g, po; assay type: ADME, organism-based; settings: in vivo; in short: as §4
Enterococcus faecalis [27] = assay: Antibacterial activity against vancomycin-susceptible Enterococcus faecalis 309 challenged with ID90 bacterial size inoculum in Wistar rat assessed as infection at single administration of 2 to 3 g, po; assay type: functional, organism-based; in short: as §5
[28] = Enterococcus faecalis, 1209, 24 h
[29] = Enterococcus faecalis, 309, 24 h

CN[C@H](CC(C)C)C(=O)N[C@H]1C(=O)N[C@@H](CC(N)=O)C(=O)N[C@H]2C(=O)N[C@H]3C(=O)N[C@H](C(=O)N[C@H](C(=O)O)c4cc(O)cc(O)c4-c4cc3ccc4O)[C@H](O)c3ccc(c(Cl)c3)Oc3cc2cc(c3O[C@@H]2O[C@H](CO)[C@@H](O)[C@H](O)[C@H]2O[C@H]2C[C@](C)(N)[C@H](O)[C@H](C)O2)Oc2ccc(cc2Cl)[C@H]1O [VANCOMYCIN]
Tmax [1]: 0.5 h
Activity (Enterococcus faecalis [2]): inactive
MIC (Enterococcus faecalis [3]; UCN41, 24 h): > 256 µg/mL
MIC (Enterococcus faecalis [4]; JH2-2, 24 h): 1 µg/mL (≈ 0.69 µM)
Activity (Enterococcus faecalis [5]): Active
MIC (Enterococcus faecalis [6]; [28]): 4 µg/mL (≈ 2.76 µM)
T>MIC (Rattus norvegicus [7]): 12 h
Cmax [8]: 37800 ng/mL
MIC (Enterococcus faecalis [9]; [29]): 4 µg/mL (≈ 2.76 µM)

CC(=O)NC[C@H]1CN(c2ccc(N3CCOCC3)c(F)c2)C(=O)O1 [LINEZOLID]
Tmax [10]: 1 h
Cmax [11]: 19300 ng/mL
Tmax [12]: 1 h
T>MIC (Rattus norvegicus [13]): 12 h
Cmax [14]: 18600 ng/mL
T>MIC (Rattus norvegicus [15]): 48 h
Tmax [16]: 1 h
T>MIC (Rattus norvegicus [17]): 24 h
Cmax [18]: 17500 ng/mL
Activity (Enterococcus faecalis [19]): inactive

CC1(C)S[C@@H]2[C@H](NC(=O)[C@H](N)c3ccc(O)cc3)C(=O)N2[C@H]1C(=O)O [AMOXICILLIN]
MIC (Enterococcus faecalis [3]; UCN41, 24 h): 0.25 µg/mL (≈ 0.684 µM)
Activity (Enterococcus faecalis [20]): Active
MIC (Enterococcus faecalis [4]; JH2-2, 24 h): 0.25 µg/mL (≈ 0.684 µM)
Cmax [21]: 29400 ng/mL
MIC (Enterococcus faecalis [6]; [28]): 1 µg/mL (≈ 2.74 µM)
MIC (Enterococcus faecalis [9]; [29]): 0.5 µg/mL (≈ 1.37 µM)
Activity (Enterococcus faecalis [22]): Active
Activity (Enterococcus faecalis [23]): Active
Tmax [24]: 2 h
Activity (Enterococcus faecalis [25]): Active
T>MIC (Rattus norvegicus [26]): 12 h
Activity (Enterococcus faecalis [27]): Active
Activity (Enterococcus faecalis [19]): Active

GENTAMICIN
MIC (Enterococcus faecalis [3]): 1 µg/mL
MIC (Enterococcus faecalis [4]): 2 µg/mL
MIC (Enterococcus faecalis [6]): 16 µg/mL
MIC (Enterococcus faecalis [9]): 64 µg/mL

Source: ChEMBL document CHEMBL1145514, “Single-dose oral amoxicillin or linezolid for prophylaxis of experimental endocarditis due to vancomycin-susceptible and vancomycin-resistant Enterococcus faecalis” (Antimicrob Agents Chemother, 2007)
